Assay results as given in ChEMBL document CHEMBL1821702, “8,8-Dimethyldihydroberberine with improved bioavailability and oral efficacy on obese and diabetic mouse models” (Bioorg Med Chem, 2010).
Activity calls are given as the source filed them. The calls are words filed in the database; no cut-off is given here.

Key:
Rattus norvegicus [1] = species on record: Rattus norvegicus; assay: Inhibition of electron transport protein complex 1-mediated cellular respiration in rat liver mitochondria assessed as consumption of oxygen at 2.5 to 40 uM using pyruvate as substrate
How it was run: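 Mitochondria isolated from rat liver. Complex I substrates 5 mM pyruvate plus 2 mM malate, with excess ADP (2.4 mM). Oxygen consumption read as dose–response. Three independent experiments, n = 5–7.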

Mus musculus [2] = assay: Toxicity in C57BLKS/J-db/db mouse assessed as change in liver to body weight ratio at 50 mg/kg/day, po for 6 weeks; type: organism-based; parameters: route oral; details: in vivo, 1008 h
How it was run: (§1)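 db/db mice (half male, half female) were dosed by oral gavage daily for 6 weeks in 0.5% microcrystalline cellulose/1.6% lactose vehicle. Body weight and food intake were recorded daily. Mice were killed after the final dose, and liver and fat depots were weighed and expressed relative to body weight.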

Rattus norvegicus [3] = species on record: Rattus norvegicus; assay: Induction of AMPK-dependent ACC phosphorylation in 2 hrs serum starved rat differentiated L6 myotubes after 1 hr
How it was run: (§2)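 Fully differentiated L6 myotubes were serum-starved 2 h, then treated 1 h across a dose series. Phospho-AMPK (Thr172) and phospho-ACC (Ser79) were detected by Western blot. Three independent experiments.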

Mus musculus [4] = assay: Antidiabetic activity in C57BLKS/J-db/db mouse assessed as decrease in fed blood glucose level at 50 mg/kg/day, po for 4 weeks; type: functional; parameters: scale not given: the % may be the effect or the level left
Mus musculus [5] = assay: Toxicity in high fat diet-fed C57BL/6J mouse assessed as change in food intake at 15 mg/kg/day, po for 6 weeks; type: organism-based; parameters: route oral; details: in vivo, 1008 h
How it was run: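 Male C57BL/6J mice (purchased at 6 weeks of age) fed 60 kcal% fat diet for 8 weeks, then randomized by body weight and fed glucose. Dosed orally once daily for 6 weeks in vehicle of 0.5% microcrystalline cellulose plus 1.6% lactose. Groups: high-fat vehicle, metformin 250 mg/kg positive control, chow-fed vehicle. Body weight and food intake recorded daily.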

Mus musculus [6] = assay: Toxicity in C57BLKS/J-db/db mouse assessed as change in body weight at 50 mg/kg/day, po for 6 weeks; type: organism-based; parameters: route oral; details: in vivo, 1008 h; how it was run: as §1
L6 [7] = assay: Increase in glucose uptake in rat differentiated L6 myotubes after 15 mins; type: functional
How it was run: (§3)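 Fully differentiated L6 myotubes were serum-starved 2 h, then treated with compound for 15 min to 2 h (dose series at 1 h). Glucose uptake was measured relative to DMSO control. Mean of three independent experiments ± SE.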

Mus musculus [8] = assay: Antidiabetic activity in high fat diet-fed C57BL/6J mouse assessed as alleviation of insulin resistance at 15 mg/kg/day, po for 4 weeks measured after 60 mins by insulin tolerance test; type: functional, organism-based
How it was run: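 Male C57BL/6J mice were fed a 60 kcal% fat diet for 8 weeks, randomized, then gavaged daily in 0.5% microcrystalline cellulose/1.6% lactose vehicle. ITT was run at 4 weeks: 6 h fast, insulin 0.75 U/kg ip, blood glucose at 0, 15, 30, 60, 90 and 120 min. Mean ± SE, n = 5–8.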

L6 [9] = assay: Increase in glucose uptake in rat differentiated L6 myotubes at 10 uM in presence of 100 nM PI-3 kinase inhibitor wortmannin
Mus musculus [10] = assay: Toxicity in C57BLKS/J-db/db mouse assessed as change in fat to body weight ratio at 50 mg/kg/day, po for 6 weeks; type: organism-based; parameters: route oral; details: in vivo, 1008 h; how it was run: as §1
[11] = Stability in acidic buffer at pH 2 after 6 hrs by HPLC; type: physicochemical; details: buffer, pH 2, 6 h
How it was run: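 A 0.5 mg/mL solution in acetonitrile was adjusted to pH 2 with H3PO4 and analyzed over 6 h by HPLC. Conditions: C18 column at 25 °C, 58% acetonitrile in 0.05 mol/L KH2PO4/0.005 mol/L SDS, 1 mL/min, detection at 320 nm.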

L6 [12] = assay: Increase in glucose uptake in rat differentiated L6 myotubes at 2.5 uM after 1 hr; type: functional; how it was run: as §3
Mus musculus [13] = assay: Antidiabetic activity in C57BLKS/J-db/db mouse assessed as alleviation of glucose tolerance at 50 mg/kg/day, po for 3 weeks measured after 90 mins by intraperitoneal glucose tolerance test; type: functional, organism-based
How it was run: (§4)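 Male and female C57BLKS/J-db/db mice, randomized at 6 weeks of age by body weight and fed glucose, were gavaged once daily in vehicle (0.5% microcrystalline cellulose, 1.6% lactose). For ipGTT, D-glucose was given at 2 g/kg ip, and blood glucose was read by glucometer at 0, 15, 30, 60, 90 and 120 min.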

[14] = Cmax in 12 hrs fasting Sprague-Dawley rat at 10 mg/kg, po; type: ADME, organism-based; parameters: dose 10 mg/kg, route oral; details: in vivo
How it was run: (§5)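 Male Sprague–Dawley rats were fasted 12 h and gavaged at 10 mg/kg. Blood was taken retro-orbitally into heparin tubes from pre-dose to 24 h. Plasma levels of parent and of berberine/dihydroberberine were measured by LC–MS/MS.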

Mus musculus [15] = assay: Antidiabetic activity in C57BLKS/J-db/db mouse assessed as alleviation of glucose tolerance at 50 mg/kg/day, po for 3 weeks measured after 120 mins by intraperitoneal glucose tolerance test; type: functional, organism-based; how it was run: as §4
[16] = Aqueous solubility of compound in distilled water; type: physicochemical
How it was run: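 Excess solid was suspended in distilled water and stirred 24 h at 25 ± 0.5 °C. The suspension was filtered, and dissolved concentration was measured by HPLC.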

Mus musculus [17] = assay: Toxicity in C57BLKS/J-db/db mouse assessed as change in food intake at 50 mg/kg/day, po for 6 weeks; type: organism-based; parameters: route oral; details: in vivo, 1008 h; how it was run: as §1
Mus musculus [18] = assay: Antidiabetic activity in C57BLKS/J-db/db mouse assessed as reduction of fasting blood glucose level at 50 mg/kg/day, po for 4 weeks; type: functional; parameters: scale not given: the % may be the effect or the level left
Mus musculus [19] = assay: Antidiabetic activity in C57BLKS/J-db/db mouse assessed as alleviation of glucose tolerance at 50 mg/kg/day, po for 3 weeks measured after 15 mins by intraperitoneal glucose tolerance test; type: functional, organism-based; how it was run: as §4
[20] = Half life in 12 hrs fasting Sprague-Dawley rat at 10 mg/kg, po; type: ADME, organism-based; parameters: dose 10 mg/kg, route oral; details: in vivo; how it was run: as §5
L6 [21] = assay: Increase in glucose uptake in rat differentiated L6 myotubes after 1 hr relative to untreated control; type: functional; how it was run: as §3
Mus musculus [22] = assay: Antidiabetic activity in high fat diet-fed C57BL/6J mouse assessed as increase in glucose tolerance at 15 mg/kg/day, po for 4 weeks measured after 30 mins by intraperitoneal glucose tolerance test; type: functional, organism-based
How it was run: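 High-fat-diet (60 kcal%, 8 weeks) male C57BL/6J mice were randomized by body weight and fed glucose, then dosed orally once daily in cellulose/lactose vehicle. ipGTT was done at 4 weeks: D-glucose 2 g/kg ip, glucometer readings at 0, 15, 30, 60, 90 and 120 min. n = 5–8.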

Rattus norvegicus [23] = species on record: Rattus norvegicus; assay: Induction of AMPK phosphorylation in 2 hrs serum starved rat differentiated L6 myotubes after 1 hr; how it was run: as §2
Mus musculus [24] = assay: Antidiabetic activity in high fat diet-fed C57BL/6J mouse assessed as decrease in plasma insulin level at 15 mg/kg/day, po for 4 weeks; type: functional; parameters: scale not given: the % may be the effect or the level left
How it was run: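 DIO male C57BL/6J mice (60 kcal% fat diet for 8 weeks) were gavaged daily in 0.5% microcrystalline cellulose/1.6% lactose vehicle. Plasma insulin was determined by ELISA after 4 weeks of treatment. Mean ± SE, n = 5–8.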

L6 [25] = assay: Increase in glucose uptake in rat differentiated L6 myotubes at 20 uM in presence of 10 nM AMPK inhibitor compound C; type: functional, cell-based
L6 [26] = assay: Increase in glucose uptake in rat differentiated L6 myotubes at 20 uM after 1 hr; type: functional; how it was run: as §3

For COc1ccc2c(c1OC)C(C)(C)[N+]1=C(C2)c2cc3c(cc2CC1)OCO3.[Cl-] [8,8-dimethyldihydroberberine], which inhibition (Rattus norvegicus [1]) is on record?
The inhibition was “Dose-dependent effect”.

And the Activity (Mus musculus [2])?
Its Activity is “Non-toxic”.

What about the Activity (Rattus norvegicus [3]) of the same compound?
Its Activity is “Dose-dependent effect”.

And the Activity (Mus musculus [4])?
Its Activity is 40%.

And the Activity (Mus musculus [5])?
The Activity was “Non-toxic”.

What about the Activity (Mus musculus [6]) of the same compound?
Its Activity is “Non-toxic”.

And the Activity (L6 [7])?
Its Activity is 28%.

And the Activity (Mus musculus [8])?
Its Activity is “Active”.

What about the Activity (L6 [9]) of the same compound?
Its Activity is “Active”.

And the Activity (Mus musculus [10])?
Its Activity is “Non-toxic”.

And the Stability [11]?
The Stability was “Stable”.

What about the Activity (L6 [12]) of the same compound?
The Activity was 48%.

What about the Activity (Mus musculus [13]) of the same compound?
Its Activity is “Active”.

What about the Cmax [14] of the same compound?
The Cmax was 17.8 ng/mL.

And the Activity (Mus musculus [15])?
The Activity was “Active”.

And the solubility [16]?
Its solubility is 81 mg/mL.

What about the Activity (Mus musculus [17]) of the same compound?
The Activity was “Non-toxic”.

What about the Activity (Mus musculus [18]) of the same compound?
The Activity was 24%.

What about the Activity (Mus musculus [19]) of the same compound?
The Activity was “Active”.

What about the half-life [20] of the same compound?
Its half-life is 2.9 h.

What about the Activity (L6 [21]) of the same compound?
Its Activity is 37%.

What about the Activity (Mus musculus [22]) of the same compound?
The Activity was “Active”.

What about the Activity (Rattus norvegicus [23]) of the same compound?
Its Activity is “Dose-dependent effect”.

And the Activity (Mus musculus [24])?
The Activity was 45%.

What about the Activity (L6 [25]) of the same compound?
Its Activity is “inactive”.

And the Activity (L6 [26])?
The Activity was 67%.
